Measured values of several laboratories.
Compare with care: the assays were run in different laboratories.
Target: Casein kinase I isoform gamma-1 (CSNK1G1, Homo sapiens, UniProt Q9HCP0)

The remaining binding of `CCC(=O)N[C@@H]1CC[C@H](C(=O)N(C)c2ccc(-c3nc4ccccc4o3)cc2)C1` is reported as 100% (cell-free assay; competition with immobilised ligand; 1 µM).
For `O=C1Nc2ccc(Cl)cc2C1=Cc1cc(Cl)c(O)c(Cl)c1`, the remaining signal was 89% (cell-free assay; 0.5 µM).
`CNC(=O)c1cc(Oc2ccc(NC(=O)Nc3ccc(Cl)c(C(F)(F)F)c3)cc2)ccn1` gave an inhibition of -13% (enzyme activity; inhibitor; 10 µM).
For `C[C@H](c1cccc(C#N)c1)n1cc(Cl)cc(C(N)=O)c1=N`, the remaining binding was 96% (cell-free assay; competition with immobilised ligand; 1 µM).
For `Cc1ccc(C(=O)Nc2ccc(CN3CCN(C)CC3)c(C(F)(F)F)c2)cc1C#Cc1cnc2cccnn12`, the remaining activity was 89% (enzyme activity; inhibitor; 23.5 nM).
`CC(C)(O)[C@H]1CC[C@H](Nc2ccc3ncc(-c4cccc(C(F)(F)F)c4)n3n2)CC1` has a remaining activity of 93% (enzyme activity; inhibitor; 1 µM).
The remaining activity of `O=C(Nc1cnn(-c2csc(C(=O)NC3COC3)c2)c1)Nc1ccccc1Cl` is reported as 99% (enzyme activity; inhibitor; 5 µM).
The remaining binding of `Cn1nc(C(F)(F)F)cc1-c1cnc(N2CCc3cc(S(=O)(=O)Nc4c(F)cc(Cl)cc4F)cc(N4CCCC4=O)c32)nc1` is reported as 100% (cell-free assay; competition with immobilised ligand; 1 µM).
The remaining signal of `O=C1NC(=O)c2cc(Nc3ccc(F)cc3)c(Nc3ccc(F)cc3)cc21` is reported as 96.3% (cell-free assay; 0.5 µM).
`c1cnn2ncc(-c3ccnc(N4CCC45COC5)n3)c2c1` gave a remaining binding of 84% (binding; 1 µM).
With `O=C(O)[C@H]1[C@H](Cn2nnc3ccccc3c2=O)CC[C@@H]1C(=O)c1ccc(OCCC2CCOCC2)cc1` the remaining binding was 94% (cell-free assay; competition with immobilised ligand; 1 µM).
With `CC(C)(C)c1nc(-c2cccc(NS(=O)(=O)c3c(F)cccc3F)c2F)c(-c2ccnc(N)n2)s1` the remaining activity was 96% (enzyme activity; inhibitor; radiometric; 1 µM).
`C=CC(=O)Nc1cc(Nc2nccc(Nc3cc(Cl)c(F)cc3C(C)(C)O)n2)c(OC)cc1N1CC[C@@H](N(C)C)C1` gave an inhibition of 15% (enzyme activity; inhibitor; 1 µM).
`N#CCCc1ccc2c(c1)-c1[nH]c3ccc([N+](=O)[O-])cc3c1CC(=O)N2` gave a remaining signal of 81.6% (cell-free assay; 0.5 µM).
With `COc1ccc2cc(OCC3(C(=O)O)CN(C(=O)c4ccc(F)cc4)C3)ccc2c1` the remaining binding was 94% (cell-free assay; competition with immobilised ligand; 1 µM).
The remaining signal of `Nc1ncnc2occ(-c3ccc(NC(=O)Nc4cc(C(F)(F)F)ccc4F)cc3)c12` is reported as 18% (cell-free assay; inhibitor; 20 µM).
The remaining binding of `CCc1ccccc1C(=O)Nc1n[nH]c2c(C)c(F)c(C3C(C#N)=C(C)N(C)C(C)=C3C#N)cc12` is reported as 95% (cell-free assay; competition with immobilised ligand; 1 µM).
`CN1CC(Oc2cnc(C#N)cc2-c2ccn3nc(NC(=O)C4CC4)cc3c2)C1` gave an inhibition of -3% (enzyme activity; inhibitor; 1 µM).
`COc1cc2ncnc(Nc3ccc(Oc4ccccc4)c(C)c3C)c2cc1OC` has an inhibition of 0% (enzyme activity; inhibitor; 1 µM).
The inhibition of `Cc1ccc(Nc2nccc(N(C)c3ccc4c(C)n(C)nc4c3)n2)cc1S(N)(=O)=O` is reported as -27% (enzyme activity; inhibitor; 0.3 µM).
